Legend:
[1] = test system: CEM-VLB; assay: Interaction index, ratio of IC50 for CEM/VLB100 cells in presence of 0.2 uM laxaphycin A/IC50 for CEM/VLB100 cells; type: functional, Homo sapiens
[2] = test system: CEM-VLB; assay: Interaction index, ratio of IC50 for CEM/VLB100 cells in presence of 0.4 uM laxaphycin A/IC50 for CEM/VLB100 cells; type: functional, Homo sapiens
[3] = test system: CEM-VLB; assay: Interaction index, ratio of IC50 for CEM/VLB100 cells in presence of 1 uM laxaphycin A/IC50 for CEM/VLB100 cells; type: functional, Homo sapiens
[4] = test system: CEM-VLB; assay: Interaction index, ratio of IC50 for CEM/VLB100 cells in presence of 2 uM laxaphycin A/IC50 for CEM/VLB100 cells; type: functional, Homo sapiens
[5] = Cytotoxicity against human PA1 cells after 48 hrs by RRT; type: cell-based; conditions: pa-1, 48 h
How it was run: (§1)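 Adherent lines in supplemented Glutamax MEM, 37 °C, 5% CO2. Seeded 5 × 10³ cells/well, adhered 16 h, then treated 48 h continuously, alone or in combination, in 0.5% DMSO (solvent control). Resazurin 25 µg/mL in MEM added, 1 h at 37 °C, fluorescence 530/590 nm. Survival = % of control after blank subtraction; IC50 from concentration–survival curve. Two independent assays in triplicate.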

[6] = Cytotoxicity against human PA1 cells after 48 hrs by Hoechst 33342 assay; type: cell-based; conditions: pa-1, 48 h
How it was run: (§2)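 Adherent lines in Glutamax MEM with Earle's salts, FCS, vitamins, pyruvate, NEAA, glutamine, gentamycin. Seeded 5 × 10³ cells/well, adhered 16 h, then 48 h continuous exposure in 0.5% DMSO (solvent control). After resazurin read, cells PBS-rinsed and stored at −80 °C. Then thawed and given 30 µg/mL Hoechst 33342 in Tris pH 7.4/EDTA/NaCl buffer, 1 h at 37 °C, fluorescence 360/460 nm (DNA ∝ biomass). Two independent assays in triplicate, mean ± SD.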

[7] = Cytotoxicity against human […] cells after 48 hrs by RRT; type: cell-based; how it was run: as §1
[8] = Cytotoxicity against human […] cells after 48 hrs by Hoechst 33342 assay; type: cell-based; how it was run: as §2
[9] = Cytotoxicity against human M4Beu cells after 48 hrs by RRT; type: cell-based; how it was run: as §1
[10] = Cytotoxicity against human M4Beu cells after 48 hrs by Hoechst 33342 assay; type: cell-based; how it was run: as §2
[11] = test system: MCF7; assay: Cytotoxicity against human MCF7 cells after 48 hrs by RRT; type: cell-based; conditions: MCF7, 48 h; how it was run: as §1
[12] = test system: MCF7; assay: Cytotoxicity against human MCF7 cells after 48 hrs by Hoechst 33342 assay; type: cell-based; conditions: MCF7, 48 h; how it was run: as §2
[13] = test system: DLD-1; assay: Cytotoxicity against human DLD1cells after 48 hrs by RRT; type: cell-based; conditions: dld-1, 48 h; how it was run: as §1
[14] = test system: DLD-1; assay: Cytotoxicity against human DLD1cells after 48 hrs by Hoechst 33342 assay; type: cell-based; conditions: dld-1, 48 h; how it was run: as §2
[15] = test system: PC-3; assay: Cytotoxicity against human androgen-resistant PC3 cells after 48 hrs by RRT; type: cell-based; conditions: PC-3, 48 h; how it was run: as §1
[16] = test system: PC-3; assay: Cytotoxicity against human androgen-resistant PC3 cells after 48 hrs by Hoechst 33342 assay; type: cell-based; conditions: PC-3, 48 h; how it was run: as §2
[17] = Cytotoxicity against human fibroblasts after 48 hrs by RRT; type: cell-based; conditions: fibroblast; how it was run: as §1
[18] = Cytotoxicity against human fibroblasts after 48 hrs by Hoechst 33342 assay; type: cell-based; conditions: fibroblast; how it was run: as §2
[19] = test system: L929; assay: Cytotoxicity against mouse L929 cells after 48 hrs by RRT; type: cell-based; conditions: l929, 48 h; how it was run: as §1
[20] = test system: L929; assay: Cytotoxicity against mouse L929 cells after 48 hrs by Hoechst 33342 assay; type: cell-based; conditions: l929, 48 h; how it was run: as §2
[21] = test system: CCRF-CEM; assay: Cytotoxicity against drug-sensitive CCRF-CEM cells after 72 hrs; type: cell-based; conditions: Homo sapiens
How it was run: (§3)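 Leukemic lymphoblasts (parent CCRF-CEM, Pgp-overexpressing CEM/VLB100, topo II-altered CEM/VM-1) grown in RPMI 1640 with 10% FCS and antibiotics, 37 °C, 5% CO2. Serial dilutions in medium added to 2 × 10⁵ cells/mL for 3 days, medium not renewed. Survivors counted on a Coulter counter. Triplicate, averaged.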

[22] = Cytotoxicity against vinblastine-resistant CEM/VLB100 cells after 72 hrs; type: cell-based; conditions: Homo sapiens, CEM/VLB100, 72 h; how it was run: as §3
[23] = Cytotoxicity against teniposide-resistant CEM/VM1 cells after 72 hrs; type: cell-based; conditions: Homo sapiens, CEM-VM1, 72 h; how it was run: as §3
[24] = test system: CCRF-CEM; assay: Ratio of IC50 for vinblastine-resistant CEM/VLB100 cells over IC50 for drug-sensitive CCRF-CEM cells; type: functional, Homo sapiens
[25] = test system: CCRF-CEM; assay: Ratio of IC50 for teniposide-resistant CEM/VM1 cells over IC50 for drug-sensitive CCRF-CEM cells; type: functional, Homo sapiens
[26] = test system: CCRF-CEM; assay: Antiproliferative activity against drug-sensitive CCRF-CEM cells after 72 hrs in presence of 0.2 uM laxaphycin A; type: functional, cell-based; conditions: Homo sapiens; how it was run: as §3
[27] = test system: CCRF-CEM; assay: Antiproliferative activity against drug-sensitive CCRF-CEM cells after 72 hrs in presence of 0.4 uM laxaphycin A; type: functional, cell-based; conditions: Homo sapiens; how it was run: as §3
[28] = test system: CCRF-CEM; assay: Antiproliferative activity against drug-sensitive CCRF-CEM cells after 72 hrs in presence of 1 uM laxaphycin A; type: functional, cell-based; conditions: Homo sapiens; how it was run: as §3
[29] = test system: CCRF-CEM; assay: Antiproliferative activity against drug-sensitive CCRF-CEM cells after 72 hrs in presence of 2 uM laxaphycin A; type: functional, cell-based; conditions: Homo sapiens; how it was run: as §3
[30] = test system: CEM-VLB; assay: Antiproliferative activity against vinblastine-resistant CEM/VLB100 after 72 hrs in presence of 0.2 uM laxaphycin A; type: functional, cell-based; conditions: Homo sapiens; how it was run: as §3
[31] = test system: CEM-VLB; assay: Antiproliferative activity against vinblastine-resistant CEM/VLB100 after 72 hrs in presence of 0.4 uM laxaphycin A; type: functional, cell-based; conditions: Homo sapiens; how it was run: as §3
[32] = test system: CEM-VLB; assay: Antiproliferative activity against vinblastine-resistant CEM/VLB100 after 72 hrs in presence of 1 uM laxaphycin A; type: functional, cell-based; conditions: Homo sapiens; how it was run: as §3
[33] = test system: CEM-VLB; assay: Antiproliferative activity against vinblastine-resistant CEM/VLB100 after 72 hrs in presence of 2 uM laxaphycin A; type: functional, cell-based; conditions: Homo sapiens; how it was run: as §3
[34] = test system: CEM-VM1; assay: Antiproliferative activity against teniposide-resistant CEM/VM1 after 72 hrs in presence of 0.2 uM laxaphycin A; type: functional, cell-based; conditions: Homo sapiens, CEM-VM1, 72 h; how it was run: as §3
[35] = test system: CEM-VM1; assay: Antiproliferative activity against teniposide-resistant CEM/VM1 after 72 hrs in presence of 0.4 uM laxaphycin A; type: functional, cell-based; conditions: Homo sapiens, CEM-VM1, 72 h; how it was run: as §3
[36] = test system: CEM-VM1; assay: Antiproliferative activity against teniposide-resistant CEM/VM1 after 72 hrs in presence of 1 uM laxaphycin A; type: functional, cell-based; conditions: Homo sapiens, CEM-VM1, 72 h; how it was run: as §3
[37] = test system: CEM-VM1; assay: Antiproliferative activity against teniposide-resistant CEM/VM1 after 72 hrs in presence of 2 uM laxaphycin A; type: functional, cell-based; conditions: Homo sapiens, CEM-VM1, 72 h; how it was run: as §3
[38] = test system: DLD-1; assay: Survival of human DLD1 cells at 2 uM after 48 hrs by RRT assay; type: functional
How it was run: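 Adherent cells cultured in Glutamax Eagle's MEM with Earle's salts, fetal calf serum, vitamins, pyruvate, nonessential amino acids, glutamine and gentamycin at 37 °C, 5% CO2. Seeded 5 × 10³ cells/well, 16 h adhesion, then 48 h continuous exposure in 0.5% DMSO, alone or combined. Resazurin (25 µg/mL in MEM) added for 1 h at 37 °C, fluorescence 530/590 nm; survival as percentage of solvent controls after blank subtraction; two independent experiments in triplicate, averaged.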

[39] = test system: DLD-1; assay: Increase in cytotoxicity in human DLD1 cells at 2 uM after 48 hrs in presence of 1 uM laxaphycin A by RRT assay; type: cell-based; conditions: dld-1, 48 h; how it was run: as §1
[40] = test system: DLD-1; assay: Increase in cytotoxicity in human DLD1 cells at 2 uM after 48 hrs in presence of 1.5 uM laxaphycin A by RRT assay; type: cell-based; conditions: dld-1, 48 h; how it was run: as §1
[41] = test system: DLD-1; assay: Increase in cytotoxicity in human DLD1 cells at 2 uM after 48 hrs in presence of 2 uM laxaphycin A by RRT assay; type: cell-based; conditions: dld-1, 48 h; how it was run: as §1
[42] = test system: CCRF-CEM; assay: Interaction index, ratio of IC50 for CCRF-CEM cells in presence of 0.2 uM laxaphycin A/IC50 for CCRF-CEM cells; type: functional, Homo sapiens
[43] = test system: CCRF-CEM; assay: Interaction index, ratio of IC50 for CCRF-CEM cells in presence of 0.4 uM laxaphycin A/IC50 for CCRF-CEM cells; type: functional, Homo sapiens
[44] = test system: CCRF-CEM; assay: Interaction index, ratio of IC50 for CCRF-CEM cells in presence of 1 uM laxaphycin A/IC50 for CCRF-CEM cells; type: functional, Homo sapiens
[45] = test system: CCRF-CEM; assay: Interaction index, ratio of IC50 for CCRF-CEM cells in presence of 2 uM laxaphycin A/IC50 for CCRF-CEM cells; type: functional, Homo sapiens
[46] = test system: CEM-VM1; assay: Interaction index, ratio of IC50 for CEM/VM1 cells in presence of 0.2 uM laxaphycin A/IC50 for CEM/VM1 cells; type: functional, Homo sapiens
[47] = test system: CEM-VM1; assay: Interaction index, ratio of IC50 for CEM/VM1 cells in presence of 0.4 uM laxaphycin A/IC50 for CEM/VM1 cells; type: functional, Homo sapiens
[48] = test system: CEM-VM1; assay: Interaction index, ratio of IC50 for CEM/VM1 cells in presence of 1 uM laxaphycin A/IC50 for CEM/VM1 cells; type: functional, Homo sapiens
[49] = test system: CEM-VM1; assay: Interaction index, ratio of IC50 for CEM/VM1 cells in presence of 2 uM laxaphycin A/IC50 for CEM/VM1 cells; type: functional, Homo sapiens

SMILES: CCCCCCC[C@@H]1CC(=O)N[C@@H](C(C)C)C(=O)N[C@@H]([C@@H](O)C(C)C)C(=O)N[C@@H](C)C(=O)N[C@H]([C@@H](O)C(C)C)C(=O)N[C@@H](CCC(N)=O)C(=O)N(C)[C@@H]([C@@H](C)CC)C(=O)N[C@H]([C@@H](O)C(N)=O)C(=O)N[C@@H]([C@@H](C)O)C(=O)N2CCC[C@H]2C(=O)N[C@H](CC(C)C)C(=O)N[C@@H]([C@@H](C)O)C(=O)N1 [LAXAPHYCIN B]
- Ratio IC50 [1]: 0.9
- Ratio IC50 [2]: 0.56
- Ratio IC50 [3]: 0.35
- Ratio IC50 [4]: 0.32
- Activity [5]: Dose-dependent effect
- Activity [6]: Dose-dependent effect
- Activity [7]: Dose-dependent effect
- Activity [8]: Dose-dependent effect
- IC50 [9]: 400 nM
- IC50 [10]: 300 nM
- IC50 [11]: 1000 nM
- IC50 [12]: 500 nM
- Activity [13]: Dose-dependent effect
- Activity [14]: Dose-dependent effect
- IC50 [15]: 800 nM
- IC50 [16]: 580 nM
- Activity [17]: Dose-dependent effect
- Activity [18]: Dose-dependent effect
- Activity [19]: Dose-dependent effect
- Activity [20]: Dose-dependent effect
- IC50 [21]: 1110 nM
- IC50 [22]: 1020 nM
- IC50 [23]: 1370 nM
- Ratio IC50 [24]: 0.9
- Ratio IC50 [25]: 1.2
- IC50 [26]: 620 nM
- IC50 [27]: 500 nM
- IC50 [28]: 410 nM
- IC50 [29]: 350 nM
- IC50 [30]: 920 nM
- IC50 [31]: 570 nM
- IC50 [32]: 360 nM
- IC50 [33]: 330 nM
- IC50 [34]: 720 nM
- IC50 [35]: 600 nM
- IC50 [36]: 430 nM
- IC50 [37]: 410 nM
- Activity [38]: 90%
- Activity [39]: Active
- Activity [40]: Active
- Activity [41]: Active
- Ratio IC50 [42]: 0.56
- Ratio IC50 [43]: 0.45
- Ratio IC50 [44]: 0.41
- Ratio IC50 [45]: 0.32
- Ratio IC50 [46]: 0.53
- Ratio IC50 [47]: 0.44
- Ratio IC50 [48]: 0.32
- Ratio IC50 [49]: 0.3
